Results from ChEMBL document CHEMBL1949570, “Quinoline- and isoquinoline-sulfonamide derivatives of LCAP as potent CNS multi-receptor-5-HT1A/5-HT2A/5-HT7 and D2/D3/D4-agents: the synthesis and pharmacological evaluation” (Bioorg Med Chem, 2012).
Activity calls are given as the source filed them. The rule behind the calls is not given here.

Tests used:
[1] = target: T1, 5-hydroxytryptamine receptor 1A (Rattus norvegicus, UniProt P19327); assay: Displacement of [3H]8-OH-DPAT from rat hippocampus 5-HT1A receptor by liquid scintillation counter; format: tissue-based
T1 sequence (P19327 whole entry): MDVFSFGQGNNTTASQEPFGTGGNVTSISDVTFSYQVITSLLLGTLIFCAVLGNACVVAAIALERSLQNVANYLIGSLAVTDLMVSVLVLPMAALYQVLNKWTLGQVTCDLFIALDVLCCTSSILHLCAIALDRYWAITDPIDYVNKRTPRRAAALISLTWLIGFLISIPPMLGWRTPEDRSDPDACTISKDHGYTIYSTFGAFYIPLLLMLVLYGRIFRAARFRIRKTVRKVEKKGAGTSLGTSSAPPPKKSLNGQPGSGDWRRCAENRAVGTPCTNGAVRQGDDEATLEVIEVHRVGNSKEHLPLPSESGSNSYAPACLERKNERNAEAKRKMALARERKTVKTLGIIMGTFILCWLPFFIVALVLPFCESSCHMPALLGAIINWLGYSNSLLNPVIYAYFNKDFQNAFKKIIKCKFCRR
Procedure, shortened: (§1)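 Competition binding. 5-HT1A: rat hippocampus, [3H]-8-OH-DPAT. 5-HT2A: rat cortex, [3H]-ketanserin. D2: rat striatum, [3H]-spiperone. 5-HT6: human receptor stably in HEK293, [3H]-LSD. 5-HT7: human receptor stably in HEK293, [3H]-5-CT. Vacuum filtration on GF/B filters, ice-cold washes, scintillation counting.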

[2] = target: 5-hydroxytryptamine receptor 2A (Rattus norvegicus, UniProt P14842); assay: Displacement of [3H]Ketanserin from rat cortex 5-HT2A receptor by liquid scintillation counter; procedure, shortened: as §1
Chain of 5-hydroxytryptamine receptor 2A (P14842 whole entry): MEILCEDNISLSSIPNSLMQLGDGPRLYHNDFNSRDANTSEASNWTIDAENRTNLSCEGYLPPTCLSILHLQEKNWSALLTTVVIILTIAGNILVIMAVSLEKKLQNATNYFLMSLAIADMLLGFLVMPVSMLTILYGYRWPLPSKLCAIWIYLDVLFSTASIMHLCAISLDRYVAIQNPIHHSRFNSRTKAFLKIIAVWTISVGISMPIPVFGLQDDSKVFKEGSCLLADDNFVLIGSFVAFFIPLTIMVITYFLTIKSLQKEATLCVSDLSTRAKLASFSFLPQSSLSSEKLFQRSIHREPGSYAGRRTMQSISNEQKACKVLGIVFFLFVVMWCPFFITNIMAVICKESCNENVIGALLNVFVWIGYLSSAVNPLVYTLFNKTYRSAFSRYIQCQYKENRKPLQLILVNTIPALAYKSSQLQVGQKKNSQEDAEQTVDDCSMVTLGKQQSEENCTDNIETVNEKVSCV

Mus musculus [3] = assay: Antipsychotic activity in CD1 mouse assessed as reduction in spontaneous locomotor activity measuring number of crossings at 0.5 to 1 mg/kg every 5 mins for 1 hr; format: functional, organism-based
Procedure, shortened: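 Male CD-1 mice; compound or reference ip 30 min before test plus vehicle. After 30 min habituation in individual cages, crossings counted over 1 h, recorded every 5 min; mean ± SEM; one-way ANOVA, Bonferroni.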

Mus musculus [4] = species on record: Mus musculus; assay: Antipsychotic activity in CD1 mouse assessed as inhibition of MK-801-induced hyperactivity measuring number of crossings measured every 5 mins for 1 hr; format: functional, organism-based
Procedure, shortened: (§2)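 Male CD-1 mice, one per cage, habituated 30 min; photobeam crossings (ambulation) then counted over 1 h, logged every 5 min. Drugs suspended in 1% aqueous Tween 80 and given ip at 10 ml/kg, 30 min before test. For hyperactivity, MK-801 (0.2 mg/kg, in distilled water) was given ip 15 min before test. 5–10 mice/dose; mean ± SEM, one-way ANOVA with Bonferroni test.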

Mus musculus [5] = assay: Antidepressant activity in mouse assessed as spontaneous locomotor activity 10 to 30 mg/kg; format: functional, organism-based
Procedure, shortened: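 Swiss albino mice given the forced swim doses ip 30 min before; placed individually in cages and channel crossings counted from 2 to 6 min with a multichannel activity monitor, matching the swim test observation period.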

Mus musculus [6] = assay: […] activity in Swiss albino mouse assessed as inhibition of apomorphine-induced climbing behavior administered 10 mins before apomorphine challenge measured for 2 mins; format: functional
Procedure, shortened: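 Male Swiss albino mice; compounds ip in 1% Tween 80 suspension, 10 min before apomorphine 3 mg/kg. Climbing time (2–4 paws on bar wall) recorded for 2 min starting 20 min after apomorphine.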

Mus musculus [7] = assay: […] activity in ip dosed Swiss albino mouse assessed as inhibition of DOI-induced head twitches administered 20 mins before DOI challenge measured for 20 mins; format: functional; conditions: for ED50: read-out: ID50 (the source's name)
[8] = target: T2, D(4) dopamine receptor (Homo sapiens) (UniProt P21917); assay: Displacement of [3H]-methylspiperone from human cloned dopamine D4 receptor expressed in HEK293 cells at 10 '-6 M by liquid scintillation counter; format: cell-based
T2 sequence (whole entry): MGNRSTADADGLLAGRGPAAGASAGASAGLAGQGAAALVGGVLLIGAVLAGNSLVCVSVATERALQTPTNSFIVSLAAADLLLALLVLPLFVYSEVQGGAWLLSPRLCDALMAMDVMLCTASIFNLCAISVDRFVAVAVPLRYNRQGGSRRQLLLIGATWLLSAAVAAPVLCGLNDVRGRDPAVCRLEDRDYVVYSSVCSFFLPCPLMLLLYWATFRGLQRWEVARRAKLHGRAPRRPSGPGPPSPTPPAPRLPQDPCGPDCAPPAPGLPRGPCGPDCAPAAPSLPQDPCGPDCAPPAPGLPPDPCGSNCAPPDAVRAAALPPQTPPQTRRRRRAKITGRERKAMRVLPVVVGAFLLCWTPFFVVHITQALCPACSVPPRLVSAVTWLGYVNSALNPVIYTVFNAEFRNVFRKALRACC

[9] = target: T2, D(4) dopamine receptor (Homo sapiens); assay: Displacement of [3H]-methylspiperone from human cloned dopamine D4 receptor expressed in HEK293 cells at 10 '-7 M by liquid scintillation counter; format: cell-based
[10] = target: D(3) dopamine receptor (Homo sapiens) (UniProt P35462); assay: Displacement of [3H]-methylspiperone from human cloned dopamine D3 receptor expressed in HEK293 cells at 10 '-6 M by liquid scintillation counter; format: cell-based
Chain of D(3) dopamine receptor (Homo sapiens) (P35462 whole entry): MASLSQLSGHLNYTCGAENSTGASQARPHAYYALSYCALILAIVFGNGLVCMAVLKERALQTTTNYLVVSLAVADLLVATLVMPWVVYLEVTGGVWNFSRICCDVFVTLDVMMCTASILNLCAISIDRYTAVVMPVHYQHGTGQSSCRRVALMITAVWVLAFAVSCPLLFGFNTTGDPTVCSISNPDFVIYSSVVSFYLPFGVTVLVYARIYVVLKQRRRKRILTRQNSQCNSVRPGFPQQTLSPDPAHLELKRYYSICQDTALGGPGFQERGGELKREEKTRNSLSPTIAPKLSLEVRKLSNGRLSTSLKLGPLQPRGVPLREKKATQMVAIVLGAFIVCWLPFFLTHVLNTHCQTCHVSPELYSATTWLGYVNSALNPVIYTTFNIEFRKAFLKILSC

[11] = target: D(3) dopamine receptor (Homo sapiens) (UniProt P35462); assay: Displacement of [3H]-methylspiperone from human cloned dopamine D3 receptor expressed in HEK293 cells at 10 '-7 M by liquid scintillation counter; format: cell-based
D(2) dopamine receptor = D(2) dopamine receptor (Rattus norvegicus, UniProt P61169); assay: Displacement of [3H]-spiperone from rat striatum dopamine D2 receptor by liquid scintillation counter; procedure, shortened: as §1
Chain of D(2) dopamine receptor (P61169 whole entry): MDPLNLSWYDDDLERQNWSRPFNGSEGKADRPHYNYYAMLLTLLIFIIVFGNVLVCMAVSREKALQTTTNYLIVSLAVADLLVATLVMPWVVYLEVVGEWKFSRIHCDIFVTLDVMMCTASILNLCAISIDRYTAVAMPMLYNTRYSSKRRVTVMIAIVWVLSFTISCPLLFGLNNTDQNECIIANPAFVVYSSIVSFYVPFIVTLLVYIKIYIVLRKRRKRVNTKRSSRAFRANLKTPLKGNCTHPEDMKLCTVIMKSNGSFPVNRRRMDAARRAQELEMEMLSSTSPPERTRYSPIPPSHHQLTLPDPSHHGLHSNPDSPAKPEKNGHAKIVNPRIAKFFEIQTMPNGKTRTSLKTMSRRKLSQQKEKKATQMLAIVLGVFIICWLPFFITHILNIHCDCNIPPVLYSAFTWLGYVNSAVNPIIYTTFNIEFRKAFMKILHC

[12] = Selectivity ratio of compound Ki for rat hippocampus 5-HT1A receptor to human 5HT7 receptor; format: tissue-based
Procedure, shortened: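 Ratio of Ki values from competition binding: rat hippocampus 5-HT1A with [3H]-8-OH-DPAT versus human 5-HT7 in HEK293 with [3H]-5-CT; Ki by Cheng–Prusoff from 7–9 concentrations in triplicate.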

[13] = target: 5-hydroxytryptamine receptor 7 (Homo sapiens, UniProt P34969); assay: Displacement of [3H]5-CT form human cloned 5HT7 receptor expressed in human HEK293 cells by liquid scintillation counter; format: cell-based; procedure, shortened: as §1
Chain of 5-hydroxytryptamine receptor 7 (P34969 whole entry): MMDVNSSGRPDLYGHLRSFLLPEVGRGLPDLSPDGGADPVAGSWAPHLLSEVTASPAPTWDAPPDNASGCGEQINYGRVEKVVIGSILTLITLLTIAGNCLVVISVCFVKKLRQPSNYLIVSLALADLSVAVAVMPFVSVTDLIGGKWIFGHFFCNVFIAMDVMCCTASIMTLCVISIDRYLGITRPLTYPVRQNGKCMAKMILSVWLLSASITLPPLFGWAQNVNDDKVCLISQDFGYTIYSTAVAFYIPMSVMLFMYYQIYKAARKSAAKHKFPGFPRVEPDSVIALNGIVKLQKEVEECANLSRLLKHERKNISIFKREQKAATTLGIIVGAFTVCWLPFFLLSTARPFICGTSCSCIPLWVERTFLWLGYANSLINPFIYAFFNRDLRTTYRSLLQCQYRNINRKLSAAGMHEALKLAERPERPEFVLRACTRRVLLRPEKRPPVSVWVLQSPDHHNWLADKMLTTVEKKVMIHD

[14] = target: 5-hydroxytryptamine receptor 6 (Homo sapiens, UniProt P50406); assay: Displacement of [3H]-LSD from human full length cloned 5HT6 receptor expressed in human HEK293 cells by liquid scintillation counter; format: cell-based; procedure, shortened: as §1
Chain of 5-hydroxytryptamine receptor 6 (P50406 whole entry): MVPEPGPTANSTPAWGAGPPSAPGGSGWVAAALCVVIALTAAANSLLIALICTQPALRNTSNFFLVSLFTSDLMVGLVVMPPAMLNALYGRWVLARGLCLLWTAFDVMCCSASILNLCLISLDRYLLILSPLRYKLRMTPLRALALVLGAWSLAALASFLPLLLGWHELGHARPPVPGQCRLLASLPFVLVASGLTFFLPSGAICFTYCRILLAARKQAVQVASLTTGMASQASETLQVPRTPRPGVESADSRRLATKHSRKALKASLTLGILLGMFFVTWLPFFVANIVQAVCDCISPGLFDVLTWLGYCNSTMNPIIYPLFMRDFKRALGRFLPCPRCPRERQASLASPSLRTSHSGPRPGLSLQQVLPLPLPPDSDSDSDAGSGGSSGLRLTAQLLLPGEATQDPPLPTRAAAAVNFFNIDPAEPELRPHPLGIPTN

Rattus norvegicus [15] = assay: Anxiolytic activity in Wistar rat assessed as increase in open arm entries at 5 mg/kg after 5 mins by plus-maze test (reference value: 26.3 +/- 2.1 %); format: functional
Rattus norvegicus [16] = assay: Anxiolytic activity in Wistar rat assessed as increase in open arm entries at 2.5 mg/kg after 5 mins by plus-maze test (reference value: 26.3 +/- 2.1 %); format: functional
Rattus norvegicus [17] = assay: Anxiolytic activity in Wistar rat assessed as increase in open arm entries at 1.25 mg/kg after 5 mins by plus-maze test (reference value: 26.3 +/- 2.1 %); format: functional
Rattus norvegicus [18] = assay: Anxiolytic activity in Wistar rat assessed as increase in time spent in open arms at 5 mg/kg after 5 mins by plus-maze test (reference value: 13 +/- 2.3 %); format: functional
Rattus norvegicus [19] = assay: Anxiolytic activity in Wistar rat assessed as increase in time spent in open arms at 2.5 mg/kg after 5 mins by plus-maze test (reference value: 13 +/- 2.3 %); format: functional
Rattus norvegicus [20] = assay: Anxiolytic activity in Wistar rat assessed as increase in time spent in open arms at 1.25 mg/kg after 5 mins by plus-maze test (reference value: 13 +/- 2.3 %); format: functional
Mus musculus [21] = assay: Antipsychotic activity in CD1 mouse assessed as reduction in spontaneous locomotor activity measuring number of crossings at 1.25 to 5 mg/kg every 5 mins for 1 hr; format: functional, organism-based; procedure, shortened: as §2
Mus musculus [22] = assay: Antidepressant activity in Swiss albino mouse assessed as reduction in immobility time at 20 mg/kg measured for 4 mins by forced swim test; format: functional; set-up: scale not given: the % may be the effect or the level left
Procedure, shortened: (§3)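 Porsolt forced swim in male Swiss albino mice. Drugs ip (10 ml/kg; 1% Tween 80 suspension, imipramine in water) 30 min before. Cylinder 25 cm high, 10 cm diameter, 6 cm water at 23–25 °C, 6 min session; immobility scored over final 4 min. 5–10 mice/dose; one-way ANOVA with Bonferroni.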

Mus musculus [23] = assay: Antidepressant activity in Swiss albino mouse assessed as reduction in immobility time at 10 mg/kg measured for 4 mins by forced swim test; format: functional; set-up: scale not given: the % may be the effect or the level left; procedure, shortened: as §3

SMILES: O=S(=O)(NCCCCN1CCN(c2ccc(Cl)cc2)CC1)c1ccc2ncccc2c1
- Ki [1]: 2.03 µM
- Ki [2]: 0.044 µM

SMILES: O=C(CCCN1CCC(O)(c2ccc(Cl)cc2)CC1)c1ccc(F)cc1
- Activity (Mus musculus [3]): Active
- inhibition (Mus musculus [4]): Dose-dependent effect

SMILES: O=S(=O)(NCCCCCN1CCN(c2ccc(Cl)cc2)CC1)c1cnc2ccccc2c1
- Ki [1]: 5.8 µM
- Ki [2]: 0.114 µM

SMILES: Cl.O=S(=O)(c1cnc2ccccc2c1)N1CCC(CCN2CCN(c3ccc(Cl)cc3)CC2)CC1
- Activity (Mus musculus [5]): inactive
- inhibition (Mus musculus [6]): Dose-dependent effect
- ED50 (Mus musculus [6]; read-out: ID50 (the source's name)): 25 mg/kg
- inhibition (Mus musculus [7]): Dose-dependent effect
- ED50 (Mus musculus [7]): 5.12 mg/kg
- inhibition [8]: 90%
- inhibition [9]: 63%
- inhibition [10]: 90%
- inhibition [11]: 52%
- Ki (D(2) dopamine receptor): 0.056 µM
- Ratio Ki [12]: 207
- Ki [13]: 0.04 µM
- Ki [14]: 24.8 µM
- Ki [1]: 8.3 µM
- Ki [2]: 0.031 µM

SMILES: O=S(=O)(NCCCCN1CCN(c2cccc(Cl)c2)CC1)c1ccc2ccccc2c1
- Ki [1]: 0.497 µM
- Ki [2]: 0.022 µM

SMILES: O=S(=O)(c1cnc2ccccc2c1)N1CCC(CN2CCN(c3ccc(Cl)cc3)CC2)CC1
- Ki [1]: 0.462 µM
- Ki [2]: 6 µM

SMILES: CN1C(=O)CN=C(c2ccccc2)c2cc(Cl)ccc21 [DIAZEPAM]
- Activity (Rattus norvegicus [15]): 35.4%
- Activity (Rattus norvegicus [16]): 46.6%
- Activity (Rattus norvegicus [17]): 63.7%
- Activity (Rattus norvegicus [18]): 21.8%
- Activity (Rattus norvegicus [19]): 28.5%
- Activity (Rattus norvegicus [20]): 29.7%

SMILES: O=S(=O)(NCCCCN1CCN(c2ccc(Cl)cc2)CC1)c1cnc2ccccc2c1
- inhibition [8]: 78%
- inhibition [9]: 37%
- inhibition [10]: 82%
- inhibition [11]: 46%
- Ki [1]: 0.771 µM
- Ki [2]: 0.056 µM

SMILES: O=S(=O)(NCCCN1CCN(c2ccc(Cl)cc2)CC1)c1cncc2ccccc12
- Ki [1]: 0.888 µM

SMILES: O=S(=O)(NCCCCN1CCN(c2ccc(Cl)cc2)CC1)c1cncc2ccccc12
- Ki [1]: 1 µM
- Ki [2]: 0.211 µM

SMILES: O=S(=O)(NCCCN1CCN(c2cccc(Cl)c2)CC1)c1cnc2ccccc2c1
- Ki [2]: 0.206 µM

SMILES: CN1CCN(C2=Nc3cc(Cl)ccc3Nc3ccccc32)CC1
- Activity (Mus musculus [21]): Active
- inhibition (Mus musculus [4]): Dose-dependent effect

SMILES: O=S(=O)(NCCCCN1CCN(c2cccc(Cl)c2)CC1)c1cccc2ccccc12
- Ratio Ki [12]: 10
- Ki [13]: 0.036 µM
- Ki [14]: 0.127 µM
- Ki [1]: 0.397 µM
- Ki [2]: 0.268 µM

SMILES: O=S(=O)(c1ccc2cccnc2c1)N1CCC(CN2CCN(c3ccc(Cl)cc3)CC2)CC1
- Ki [1]: 0.338 µM
- Ki [2]: 0.761 µM

SMILES: O=S(=O)(NCCCCN1CCN(c2ccc(Cl)cc2)CC1)c1ccc2cccnc2c1
- Ki [13]: 0.381 µM
- Ki [14]: 1.73 µM
- Ki [1]: 0.868 µM
- Ki [2]: 0.063 µM

SMILES: O=S(=O)(NCCCCN1CCN(c2cccc(Cl)c2)CC1)c1ccc2ncccc2c1
- Ki [2]: 0.042 µM

SMILES: O=C(c1ccc(F)cc1)C1CCN(CCn2c(=O)[nH]c3ccccc3c2=O)CC1 [KETANSERIN]
- ED50 (Mus musculus [7]): 0.12 mg/kg

SMILES: O=S(=O)(NCCCCN1CCN(c2cccc(Cl)c2)CC1)c1cnc2ccccc2c1
- inhibition [9]: 30%
- inhibition [10]: 94%
- inhibition [11]: 70%
- Ki [2]: 0.022 µM

SMILES: CN(C)CCCN1c2ccccc2CCc2ccccc21.Cl [IMIPRAMINE HYDROCHLORIDE]
- Activity (Mus musculus [22]): 52%
- Activity (Mus musculus [23]): 26.5%

SMILES: O=S(=O)(NCCCCN1CCN(c2cccc(Cl)c2)CC1)c1cccc2cccnc12
- Ki [13]: 0.025 µM
- Ki [14]: 3.76 µM
- Ki [1]: 0.074 µM
- Ki [2]: 0.152 µM
